Series [1] can be described thus: Genotoxicity in CHO-WBL cells assessed as chromosome aberration at 90 to 397.1 ug/ml measured after 20 hrs in presence of S9 fraction by Giemsa staining based. It counts as toxicity, subcellular, Cricetulus griseus. As to conditions: chinese hamster, s9, 20 h, dose 90-397.1 µg/ml. Summed up: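 CHO-WBL cells in McCoy's 5A with 10% FBS, seeded 20-24 h before treatment. Compound in DMSO, with or without serum-free S-9 mix. Treatment either 3 h, then HBSS wash and 17 h further culture, or 20 h; harvest at 20 h from treatment start. Colcemid 0.1 μg/mL for the final 2 h, hypotonic KCl, methanol:acetic acid fixation, Giemsa stain. 300 metaphases per concentration (150 per duplicate flask) scored.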

The nature of series [2]: Toxicity in female Sprague-Dawley rat assessed as change in white blood cell count at 450 mg/kg/day, po administered for 4 weeks followed by 2 week recovery period (Rvb =3.61 +/- 0.75 10^9/L). As to conditions: in vivo, 672 h. The class given is organism-based.
A short description of series [3]: Toxicity in female Sprague-Dawley rat assessed as effect on food consumption at 50 to 450 mg/kg/day, po administered for 4 weeks followed by 2 week recovery period measured at 1 week interval. Particulars: in vivo, 672 h, dose 50-450 mg/kg/day. It counts as organism-based. The method, boiled down:
(§1)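 SD rats, 6-7 weeks old (96 in total), split into vehicle, 50, 150 and 450 mg/kg/day groups of 12 females and 12 males each, given oral doses once daily for 4 weeks, then 2 weeks of recovery. Mortality, body weight, food intake, eyes, urine and neuropsychic signs were observed. Organ and bone marrow histopathology was done on 8 rats per sex per group after the last dose and on the remaining 4 per sex after 14 days of recovery.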

Series [4] in a line: Toxicity in female Sprague-Dawley rat assessed as change in hematocrit level at 450 mg/kg/day, po administered for 4 weeks followed by 2 week recovery period (Rvb =41.1 +/- 1.4 %). Particulars: in vivo, 672 h. It counts as organism-based.
Series [5] can be described thus: Toxicity in female Sprague-Dawley rat assessed as abnormalities in urine at 50 to 450 mg/kg/day, po administered for 4 weeks measured within last 7 days of treatment period. It counts as organism-based. As to conditions: in vivo, 672 h, dose 50-450 mg/kg/day. The method, boiled down:
(§2)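 SD rats, 6-7 weeks, 12 male and 12 female per group. Oral dosing once daily at 50, 150 or 450 mg/kg/day or vehicle for 4 weeks, then 2-week recovery. 8 per sex dissected after last dose, remaining 4 per sex after 14-day recovery. Body weight, urine, food intake and clinical signs monitored.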

A short description of series [6]: Toxicity in female Sprague-Dawley rat assessed as change in neutrophil level at 450 mg/kg/day, po administered for 4 weeks followed by 2 week recovery period (Rvb =18.5 +/- 5.3 %). It counts as organism-based. Particulars: in vivo, 672 h.
The nature of series [7]: Toxicity in female Sprague-Dawley rat assessed as change in mean corpuscular hemoglobin at 150 mg/kg/day, po administered for 4 weeks followed by 2 week recovery period (Rvb =18.5 +/- 0.6 pg). As to conditions: in vivo, 672 h. The class given is organism-based.
Series [8] can be described thus: Clearance in Balb/c mouse at 2.5 mg/kg, iv by LC-MS/MS analysis. It counts as ADME, organism-based. As to conditions: in vivo. Summed up:
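Female BALB/c mice (20–25 g), five per route. Oral dose 25 mg/kg in 0.5% carboxymethyl cellulose; i.v. dose 2.5 mg/kg in 10% DMSO/physiological saline. Blood sampled 5 min–72 h after p.o. and 2 min–48 h after i.v. Analyte quantified by LC/MS/MS (ESI positive, C18, isocratic methanol/water). Parameters from non-compartmental analysis.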

Series [9] is described as follows: Toxicity in female Sprague-Dawley rat assessed as change in lymphocyte level at 450 mg/kg/day, po administered for 4 weeks followed by 2 week recovery period (Rvb =76.9 +/- 4.6 %). The class given is organism-based. As to conditions: in vivo, 672 h.
Series [10] is described as follows: Toxicity in female Sprague-Dawley rat assessed as change in lymphocyte level at 50 mg/kg/day, po administered for 4 weeks followed by 2 week recovery period (Rvb =76.9 +/- 4.6 %). As to conditions: in vivo, 672 h. The class given is organism-based.
The nature of series [11]: Toxicity in male Sprague-Dawley rat assessed as change in hematocrit level at 50 mg/kg/day, po administered for 4 weeks followed by 2 week recovery period (Rvb =45.2 +/- 1.7 %). It counts as organism-based. Particulars: in vivo, 672 h.
Series [12] is described as follows: Toxicity in female Sprague-Dawley rat assessed as change in neutrophil level at 50 mg/kg/day, po administered for 4 weeks followed by 2 week recovery period (Rvb =18.5 +/- 5.3 %). It counts as organism-based. Particulars: in vivo, 672 h.
Series [13] is described as follows: Toxicity in female Sprague-Dawley rat assessed as change in hematocrit level at 50 mg/kg/day, po administered for 4 weeks followed by 2 week recovery period (Rvb =41.1 +/- 1.4 %). As to conditions: in vivo, 672 h. It counts as organism-based.
Series [14] in a line: Toxicity in female Sprague-Dawley rat assessed as change in platelet count at 50 mg/kg/day, po administered for 4 weeks followed by 2 week recovery period (Rvb =1051 +/- 122 10^9/L). It counts as organism-based. As to conditions: in vivo, 672 h.
The nature of series [15]: Toxicity in female Sprague-Dawley rat assessed as ophthalmic changes at 50 to 450 mg/kg/day, po administered for 4 weeks followed by 2 week recovery period measured within 7 days of post recover period. The class given is organism-based. Particulars: in vivo, 672 h, dose 50-450 mg/kg/day. Summed up:
as §1

Series [16] in a line: Toxicity in female Sprague-Dawley rat assessed as change in white blood cell count at 50 mg/kg/day, po administered for 4 weeks followed by 2 week recovery period (Rvb =3.61 +/- 0.75 10^9/L). The class given is organism-based. Particulars: in vivo, 672 h.
Series [17] is described as follows: Toxicity in male Sprague-Dawley rat assessed as change in mean platelet volume at 150 mg/kg/day, po administered for 4 weeks followed by 2 week recovery period (Rvb =7.0 +/- 0.4 fL). Particulars: in vivo, 672 h. The class given is organism-based.
A short description of series [18]: Toxicity in male Sprague-Dawley rat assessed as change in hemoglobin count at 450 mg/kg/day, po administered for 4 weeks followed by 2 week recovery period (Rvb =144 +/- 5 g/L). It counts as organism-based. Particulars: in vivo, 672 h.
The nature of series [19]: Toxicity in female Sprague-Dawley rat assessed as body weight loss at 50 to 450 mg/kg/day, po administered for 4 weeks followed by 2 week recovery period measured at 1 week interval. It counts as organism-based. As to conditions: in vivo, 672 h, dose 50-450 mg/kg/day. Summed up: as §2
Series [20] in a line: Toxicity in male Sprague-Dawley rat assessed as change in red blood cell count at 150 mg/kg/day, po administered for 4 weeks followed by 2 week recovery period (Rvb =7.86 +/- 0.32 10^12/L). As to conditions: in vivo, 672 h. It counts as organism-based.
A short description of series [21]: Toxicity in female Sprague-Dawley rat assessed as ophthalmic changes at 50 to 450 mg/kg/day, po administered for 4 weeks measured within 7 days of post last dose. It counts as organism-based. As to conditions: in vivo, 672 h, dose 50-450 mg/kg/day. Summed up: as §1
The nature of series [22]: Toxicity in female Sprague-Dawley rat assessed as histopathological changes in bone marrow at 450 mg/kg/day, po administered for 4 weeks measured post last dose. The class given is organism-based. Particulars: in vivo, 672 h. The method, boiled down: as §1
Series [23] can be described thus: Toxicity in male Sprague-Dawley rat assessed as change in mean corpuscular hemoglobin at 150 mg/kg/day, po administered for 4 weeks followed by 2 week recovery period (Rvb =18.3 +/- 0.4 pg). It counts as organism-based. As to conditions: in vivo, 672 h.
Series [24] is described as follows: Toxicity in male Sprague-Dawley rat assessed as abnormalities in urine at 50 to 450 mg/kg/day, po administered for 4 weeks measured within last 7 days of treatment period. It counts as organism-based. Particulars: in vivo, 672 h, dose 50-450 mg/kg/day. The method, boiled down:
as §1

A short description of series [25]: Toxicity in male Sprague-Dawley rat assessed as change in platelet count at 450 mg/kg/day, po administered for 4 weeks followed by 2 week recovery period (Rvb =1077 +/- 117 10^9/L). It counts as organism-based. Particulars: in vivo, 672 h.
Series [26] in a line: Toxicity in male Sprague-Dawley rat assessed as histopathological changes in bone marrow at 450 mg/kg/day, po administered for 4 weeks measured post last dose. It counts as organism-based. Particulars: in vivo, 672 h.

These results are taken from ChEMBL document CHEMBL4725282, “Discovery of a Conformationally Constrained Oxazolidinone with Improved Safety and Efficacy Profiles for the Treatment of Multidrug-Resistant Tuberculosis” (J Med Chem, 2020).

Turning to `CC(=O)NC[C@@H]1OC(=O)N2c3cc(F)c(N4CC[S+]([O-])CC4)cc3OC[C@@H]12`, the Activity entry in [1] was “Non-Toxic”.
For `CC(=O)NC[C@@H]1OC(=O)N2c3cc(F)c(N4CCSCC4)cc3OC[C@@H]12`, the Activity in series [2] is 2.82 10^9/L; in [3] it was “Non-Toxic”; in series [4] it was 36.9%; in series [5], “Non-Toxic”; in series [6], 11.8%; in [7], 18.8 pg. For the same compound, the Activity was 83.7% in series [9]; 80.7% in series [10]; 43.5% in series [11]; 14.8% in series [12]; 38.7% in [13]; 1094 10^9/L in [14]. The Activity result is on record as “Non-Toxic” in series [15]; 4.2 10^9/L in [16]; 7 fL in [17]; 139 g/L in series [18]; “Non-Toxic” in [19]; 7.62 10^12/L in series [20]. Besides, the Activity result was “Non-Toxic” in [21]; “Non-Toxic” in series [22]; 18.5 pg in series [23]; “Non-Toxic” in series [24]; 1038 10^9/L in series [25]; “Non-Toxic” in [26]. Moreover, in series [8], the clearance is 36.5 mL/min/kg.
